# Source: PubChem (several laboratories)
# An excerpt weighted towards active compounds, which were near 3.8% of everything screened.
# RAM inhibit: inhibitors of the yeast RAM network, primary screen, dse1pr::URA3 reporter, 5-FOA selection; S. cerevisiae dse1pr::URA3 reporter, 5-FOA growth OD615, 2 d; analog-sensitive cbk1-as2 kinase mutant strain; 190,000 tested, 1.8% active; inhibition, % at 50 µM;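 active = inhibition above a set limit, 3 SD over mean compound inhibition, cut at about 8.4% in these data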;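 also: inhibition rescues growth on 5-FOA so higher OD means more RAM inhibition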
# NPY-Y2 antag: NPY-Y2 receptor antagonists, primary screen, cell-based; Neuropeptide Y receptor type 2 (Homo sapiens), P49146; AID 793, 2007; NPY-Y2 expressing cells, antagonist mode; inhibition, % at 2.7 µM; 140,000 tested, 0.99% active; in the data active = inhibition above about 17%
# NPY-Y1 antag: NPY-Y1 receptor antagonists, primary screen, cell-based. AID 1040, 2008. Neuropeptide Y receptor type 1 (Homo sapiens), P25929. inhibition, % at 3.6 µM. 200,000 tested, 1% active. HEK293-CNG Y1 cells, membrane potential fluorescence; NPY at EC95, then isoproterenol;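 active = inhibition above the campaign mean inhibition of all tested compounds plus 3 SD, cut at about 20% in these data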
# Target sequence (P25929 whole entry, looked up): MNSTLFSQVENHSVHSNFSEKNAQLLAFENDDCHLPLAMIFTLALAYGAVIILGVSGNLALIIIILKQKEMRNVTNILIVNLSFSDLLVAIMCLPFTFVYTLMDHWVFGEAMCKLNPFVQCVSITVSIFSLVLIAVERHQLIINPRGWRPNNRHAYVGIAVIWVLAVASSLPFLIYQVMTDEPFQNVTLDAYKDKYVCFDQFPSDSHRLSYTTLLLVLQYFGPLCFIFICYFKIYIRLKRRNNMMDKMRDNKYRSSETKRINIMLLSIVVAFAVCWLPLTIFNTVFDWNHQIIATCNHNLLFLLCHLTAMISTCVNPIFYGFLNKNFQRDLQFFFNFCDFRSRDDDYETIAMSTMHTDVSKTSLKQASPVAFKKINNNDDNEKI
#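 Test system: HEK293 cells co-expressing NPY Y1 receptor and cyclic-nucleotide gated channel; Also added: NPY (25 nM), isoproterenol (1 µM), Ro 20-1724 (25 µM); Compound dosing: one concentration, 3.6 µM, in 0.4% DMSO; Timing: dye 3 h, compound 60 min room temperature, stimulation 45 min; Technique: Membrane-potential fluorescent dye readout.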
# NPY2 pot ag: NPY-Y2 potentiators or agonists, primary screen, cell-based; Neuropeptide Y receptor type 2 (Homo sapiens), P49146; cells expressing NPY-Y2, potentiator/agonist read-out; activation, % at 3.6 µM; 220,000 tested, 0.45% active; AID 1359, 2008; in the data active = activation above about 27%;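 also: cells stimulated with NPY near EC25 plus isoproterenol at EC100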
# NPY1 pot ag: NPY-Y1 receptor potentiators or agonists, primary screen, cell-based | Neuropeptide Y receptor type 1 (Homo sapiens), P25929 | NPY-Y1 expressing cells, potentiator/agonist activation | activation, % at 3.6 µM | 220,000 tested, 0.37% active | AID 1304, 2008; in the data active = activation above about 33%, passing the limit was not always enough;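 also: cells stimulated with NPY at EC10 then isoproterenol at EC100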
# INS promoter inh: inhibitors of insulin promoter-driven GFP, primary screen, imaging, TRM-6 cells, eGFP reporter, cell count; 130,000 tested, 0.9% active; reporter expression induced with tamoxifen; AID 1273, 2008; inhibition, % at 2 µM;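 active = inhibition above the mean plus 3 SD, with well images judged a real hit on visual review, cut at about 60% in these data, passing the limit was not always enough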
# Hits are given with their value; n = inactive; x = not tested or not shown.
SMILES,RAM inhibit,NPY-Y2 antag,NPY-Y1 antag,NPY2 pot ag,NPY1 pot ag,INS promoter inh
COc1cc(CNc2ncnc3c2[nH]c2ccc(C)cc23)cc(OC)c1,x,x,x,n,n,x
FCCCOc1ccc(-c2nccc(-c3ccc(Cl)cc3)n2)cc1,8.8,n,n,n,n,n
O=c1[nH]c(=O)n(Cc2ccccc2)c2nc(-c3ccc(Oc4ccc(F)cc4)c([N+](=O)[O-])c3)n(CCO)c12,n,n,n,n,n,74
Cc1ccc(C)c(N2CCN(c3cnn(-c4nc5ccccc5s4)c(=O)c3Cl)CC2)c1,9.1,n,n,n,n,n
CCOc1cc(-n2nc(C)c(C#N)c2N)nc(SC)n1,n,n,n,n,n,76
CCCSC1=N/C(=C\c2ccc3c(c2)OCO3)C(=O)S1,10.3,n,n,n,n,n
CCC(=O)n1nc(NCc2ccccc2OC)nc1NCc1ccccc1OC,9.2,n,n,n,n,n
COc1ccc([N+](=O)[O-])cc1NC(=O)c1ccc(CN(c2ccc(C)c(C)c2)S(C)(=O)=O)cc1,9.7,n,n,n,n,n
COc1ccc(S(=O)(=O)NCCSC(C)(C)C)cc1,n,n,n,n,n,n
CC1Cc2ccccc2N1Cc1nc2cc(Cl)ccc2c(=O)[nH]1 (stereo not given),n,n,n,61.1,65.3,n
CCC(=O)Nc1cc(Cl)ccc1N1CCN(C(=O)CC)CC1,n,n,n,n,n,n
CCC1OC23CCCCC2C(C#N)(C(=N)O3)C1(C#N)C#N (stereo not given),n,n,n,n,n,n
CCCOc1ccc(-c2nn(-c3ccccc3)cc2/C=C2\SC(N)=NC2=O)cc1,8.8,n,n,n,n,n
CCC(C(=O)O)N1C(=O)C2CCCCC2C1=O (stereo not given),x,x,x,n,n,x
CC(OCCN1CCCC1)(c1ccc(F)cc1)c1ccc(F)cc1,n,n,n,n,n,n
Cc1cc(N)n2ncc(-c3ccc(F)cc3)c2n1,n,n,n,n,n,89
COc1cc(/C=C/C(=O)OC(C)C(=O)Nc2c(C)n(C)n(-c3ccccc3)c2=O)ccc1OCC#N (stereo not given),n,x,n,n,n,x
CCN(CC)C(=O)CSc1nc2ncccc2[nH]1,n,n,n,n,n,n
COCCn1cc(C(=O)NCc2ccco2)c2c3ccccc3n(C)c2c1=O,n,x,n,n,n,n
COc1ccc(C2OCC3(CO2)SC(=O)NC3=O)cc1 (stereo not given),n,n,n,n,n,73
Cc1ccc(NC(=O)COc2ccccc2C(=O)NCCN(C)C)cc1,n,x,n,n,n,n
FC(F)Oc1ccc(-c2csc(=Nc3cccnc3)n2CC2CCCO2)cc1 (stereo not given),n,n,n,n,n,n
OCCC1CN(Cc2ccccn2)CCN1C1CCCC1 (stereo not given),n,x,n,n,n,x
Cc1ccc(S(=O)(=O)N(C)CC(O)Cn2c3ccccc3c3ccccc32)cc1 (stereo not given),8.6,n,n,n,n,n
CCOC(=O)C1CCN(C(=O)c2cccnc2Oc2ccc(Cl)cc2)CC1,x,x,x,n,n,x
SMILES,RAM inhibit,NPY-Y2 antag,NPY-Y1 antag,NPY2 pot ag,NPY1 pot ag,INS promoter inh
CCOC(=O)C1CCCN(C2CC(=O)N(c3ccc(C)cc3)C2=O)C1 (stereo not given),n,n,n,n,n,68
CCc1ccc(N/C(N)=N/c2nc(CSc3ncccn3)cc(=O)[nH]2)cc1,n,x,n,n,n,x
CC(C)OC(=O)c1c(NC(=O)CCC(=O)O)sc2c1CCCCC2,8.5,n,n,n,n,67
Cc1cc(C)nc(NCC(O)COc2ccccc2C)n1 (stereo not given),n,n,n,n,n,x
Cc1ccc(-c2nc(Cl)nc3ccccc23)cc1,n,x,n,n,n,n
CC(C)n1cc(/C=C(\C#N)S(=O)(=O)c2ccccc2)c2ccccc21,n,n,n,n,n,n
COc1ccc(-c2nnc(COc3ccc4ccccc4c3)o2)cc1OC,9.7,n,n,n,n,n
Cc1nc2c(Cl)cc(Cl)cc2[nH]1,n,n,n,n,n,73
CCCCC(=O)Nc1ccc(C(=O)Nc2ccc(S(=O)(=O)N3CCCC3)cc2)cc1,8.6,n,n,n,n,n
Cc1cc(C)cc(NC(=O)COC(=O)CCCNC(=O)c2ccc(Cl)cc2)c1,n,n,n,n,n,x
O=C1COc2ccc(C(=O)CSc3nnc(-c4cccs4)n3Cc3ccccc3)cc2N1,n,n,n,n,n,x
COc1ccc(C2OCC3(CO2)SC(N)=NC3=O)cc1 (stereo not given),n,n,n,n,n,n
C=CCNc1ncnc2c1[nH]c1ccc(Cl)cc12,n,n,n,n,n,93
CCOc1ccc(C(=O)NC(=S)N(Cc2ccccc2)Cc2ccccc2)cc1,8.6,n,n,n,n,n
COCCn1c(=N)c(C(=O)NCc2ccco2)cc2c(=O)n3ccccc3nc21,n,n,n,n,n,n
COc1ccc(/C=C2/SC(=O)N(NS(=O)(=O)c3ccccc3)C2=S)cc1OC,n,n,n,n,n,n
COc1ccc(-c2ccc(=O)n(CC(=O)N3CCN(c4ccccc4OC)CC3)n2)cc1,x,n,n,n,n,x
COCCCNC(=S)NCCNc1nc2c(C)c(C)ccc2cc1C#N,9.6,x,n,n,n,x
Cc1ccccc1NC(=O)Cn1nc(-c2ccccc2)nc1-c1ccccc1,n,n,n,n,n,x
COCCN1C(=O)c2ccccc2C(C(=O)NCCN(C)C)C1c1ccc(F)cc1 (stereo not given),n,n,n,n,n,79
O=C(CNCc1ccccc1)Nc1ccc(Oc2ccccc2)cc1,11,x,n,n,n,x
CCNc1cc(N2CCOCC2)nc(SC)n1,n,x,n,n,n,n
Cc1cc(-c2[nH]nc3c2C(c2ccsc2)C(C#N)=C(N)O3)c(C)s1 (stereo not given),n,149,154,n,n,n
CCCc1ccc(C(=O)Cn2nc(C(=O)O)c3ccccc3c2=O)cc1,n,x,n,n,n,n
Cc1ccccc1OCC(O)CN (stereo not given),n,n,n,44,80,x
SMILES,RAM inhibit,NPY-Y2 antag,NPY-Y1 antag,NPY2 pot ag,NPY1 pot ag,INS promoter inh
CC(=O)N[C@@H](Cc1c[nH]c2ccccc12)C(=O)OCC(=O)Nc1ccc(S(=O)(=O)N(C)C)cc1,n,x,n,n,n,x
CCOc1nc(-c2ccncc2)nc2ccccc12,n,n,n,n,n,n
Cc1nnc(Oc2ccccc2F)c2ccccc12,n,n,n,n,n,x
CC12CCC(C1)C(C)(C)C2OC(=O)c1ccccc1C(=O)O (stereo not given),x,x,x,n,n,x
COc1cccc(CN(C)C(=O)c2cc(COc3c(F)cccc3F)on2)c1,n,x,n,n,n,x
O=C(CCCOc1ccc(Cl)cc1Cl)Nc1ncccn1,x,x,x,n,n,x
